# Columns and labels:
# [1] = molecular target: peptide 300 (GGWSHW) (human)
# [2] = molecular target: peptide 300 (GGWSHW) (human); assay: radioligand binding
# melanoma cells = conditions: murine lung colonization assay; ref Tuszynski et al., 1992; cited from earlier work
# human plasma fibronectin = human plasma fibronectin (Homo sapiens, UniProt P02751); assay: Direct binding of [125I]fibronectin to immobilized peptides; conditions: solid phase assay, labeled fibronectin
# fibronectin = fibronectin (Homo sapiens, UniProt P02751); assay type: binding; conditions: for IC50 for competition of [125I]fibronectin binding to peptide GGWSHW: irrelevant proteins as inhibitors; for Inhibition of fibronectin binding to immobilized peptide GGWSHW, in words: soluble peptide or protein as inhibitor
# fibronectin, sequence (P02751 306-608 limits assumed): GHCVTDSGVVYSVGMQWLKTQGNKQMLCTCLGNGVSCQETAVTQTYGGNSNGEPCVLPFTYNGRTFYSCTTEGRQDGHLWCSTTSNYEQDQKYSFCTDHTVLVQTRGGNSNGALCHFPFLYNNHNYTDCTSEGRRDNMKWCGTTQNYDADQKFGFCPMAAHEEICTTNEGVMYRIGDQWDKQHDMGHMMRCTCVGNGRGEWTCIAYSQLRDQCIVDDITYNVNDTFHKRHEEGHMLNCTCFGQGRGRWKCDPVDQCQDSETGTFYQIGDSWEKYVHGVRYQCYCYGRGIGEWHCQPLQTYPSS
# Summary of the method: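 Wells were incubated 2 h at 25°C with [¹²⁵I]human plasma fibronectin (0.2 μg/ml final per methods; 0.5 μg/ml per legends) plus serial dilutions of soluble inhibitors. Wells were washed three times with DPBS, cut out and counted. Duplicates; percent of specific binding without inhibitor.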
# peptide GGWSHW = peptide GGWSHW (Homo sapiens, UniProt P07996); assay type: binding; conditions: detection with antibody 191; wells coated with 50 μg/ml GGWSHW
# Summary of the method: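 Peptide GGWSHW (50 μg/ml) was coated on microtiter wells and blocked with 1% BSA. Wells were incubated with graded concentrations of unlabeled intact fibronectin, the 30-kD proteolytic gelatin-binding domain or the 120-kD proteolytic cell-binding fragment. After washing, bound protein was detected sequentially with 5 μg/ml monoclonal antibody 191 and ¹²⁵I-goat anti-IgG, then counted. Values are mean ± SD of duplicates.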
# [3] = molecular target: human plasma fibronectin (human); assay: radioligand binding
# human plasma fibronectin, sequence (P02751 306-608 limits assumed): as above
molecule,measurement,setting,value
30-kD proteolytic gelatin-binding domain of fibronectin (domain or fragment),half saturation,[1],15 µg/mL
40-kD recombinant fragment of fibronectin with the same amino terminus as the 28-kD fragment (domain or fragment),fold less active as inhibitor than the 33-kD fragment,[2],10 fold
CSTSCG,"Inhibition of metastasis of melanoma cells, in words",melanoma cells,inhibit
CSVTCG,"Inhibition of metastasis of melanoma cells, in words",melanoma cells,inhibit
DGWSPW (DGWCSPW) [compound 317],"Fibronectin binding to immobilized peptide, in words",human plasma fibronectin,inactive
GGWGPW [compound 318],"Fibronectin binding to immobilized peptide, in words",human plasma fibronectin,inactive
fetuin: irrelevant control protein [reference compound],IC50 for competition of [125I]fibronectin binding to peptide GGWSHW,fibronectin,> 200 µg/mL
fibronectin,Half saturation of binding to immobilized peptide GGWSHW,peptide GGWSHW,0.7 µg/mL
same,"Inhibition of fibronectin binding to immobilized peptide GGWSHW, in words",fibronectin,competed
peptide 340 (AAWSHW),IC50,[3],> 300 µM
"thrombospondin: human platelet thrombospondin, extracellular matrix glycoprotein","Inhibition of fibronectin binding to immobilized peptide GGWSHW, in words",fibronectin,competed
transferrin: irrelevant control protein [reference compound],IC50 for competition of [125I]fibronectin binding to peptide GGWSHW,fibronectin,> 200 µg/mL
ovalbumin: irrelevant control protein (protein) MGSIGAASMEFCFDVFKELKVHHANENIFYCPIAIMSALAMVYLGAKDSTRTQINKVVRFDKLPGFGDSIEAQCGTSVNVHSSLRDILNQITKPNDVYSFSLASRLYAEERYPILPEYLQCVKELYRGGLEPINFQTAADQARELINSWVESQTNGIIRNVLQPSSVDSQTAMVLVNAIVFKGLWEKAFKDEDTQAMPFRVTEQESKPVQMMYQIGLFRVASMASEKMKILELPFASGTMSMLVLLPDEVSGLEQLESIINFEKLTEWTSSNVMEERKIKVYLPRMKMEEKYNLTSVLMAMGITDVFSSSANLSGISSAESLKISQAVHAAHAEINEAGREVVGSAEAGVDAASVSEEFRADHPFLFCIKHIATNAVLFFGRCVSP,IC50 for competition of [125I]fibronectin binding to peptide GGWSHW,fibronectin,> 200 µg/mL
GGWSHWSPWSS [peptide 256 (…)],IC50,[3],> 300 µM
